Assays:
CCRF-CEM = test: Anticancer activity against human CCRF-CEM cells after 48 hrs by sulforhodamine B assay; type: functional
In short: (§1)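 NCI-60 human tumour cell line panel. Compounds dissolved in DMSO/H2O and tested at five 10-fold dilutions (10⁻⁴ M to 10⁻⁸ M) for 48 hr. GI50 is the molar concentration giving 50% reduction in net cell growth relative to cell numbers on day 0.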

HL-60(TB) = test: Anticancer activity against human HL-60(TB) cells after 48 hrs by sulforhodamine B assay; type: functional; details: HL-60, 48 h; in short: as §1
K562 = test: Anticancer activity against human K562 cells after 48 hrs by sulforhodamine B assay; type: functional; details: K562, 48 h; in short: as §1
[1] = Anticancer activity against human MOLT4 cells after 48 hrs by sulforhodamine B assay; type: functional; details: MOLT-4, 48 h; in short: as §1
[2] = Anticancer activity against human RPMI8226 cells after 48 hrs by sulforhodamine B assay; type: functional; details: RPMI-8226, 48 h; in short: as §1
SR = test: Anticancer activity against human SR cells after 48 hrs by sulforhodamine B assay; type: functional
In short: (§2)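 NCI-60 panel protocol. Compounds were dissolved in DMSO/H2O and tested at five 10-fold concentrations (10⁻⁴ to 10⁻⁸ M) with 48 hr incubation. GI50 is the molar concentration giving a 50% reduction in net cell growth relative to cell numbers on day 0.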

A549 = test: Anticancer activity against human A549/ATCC cells after 48 hrs by sulforhodamine B assay; type: functional; details: A549, 48 h; in short: as §1
HOP-62 = test: Anticancer activity against human HOP62 cells after 48 hrs by sulforhodamine B assay; type: functional; details: HOP-62, 48 h; in short: as §1
[3] = Anticancer activity against human HOP92 cells after 48 hrs by sulforhodamine B assay; type: functional; details: HOP-92, 48 h; in short: as §1
NCI-H226 = test: Anticancer activity against human NCI-H226 cells after 48 hrs by sulforhodamine B assay; type: functional; details: NCI-H226, 48 h; in short: as §1
NCI-H322M = test: Anticancer activity against human NCI-H322M cells after 48 hrs by sulforhodamine B assay; type: functional; in short: as §1
NCI-H460 = test: Anticancer activity against human NCI-H460 cells after 48 hrs by sulforhodamine B assay; type: functional; details: NCI-H460, 48 h; in short: as §1
NCI-H522 = test: Anticancer activity against human NCI-H522 cells after 48 hrs by sulforhodamine B assay; type: functional; details: NCI-H522, 48 h; in short: as §1
[4] = Anticancer activity against human COLO205 cells after 48 hrs by sulforhodamine B assay; type: functional; details: COLO 205, 48 h; in short: as §1
[5] = Anticancer activity against human HCC2998 cells after 48 hrs by sulforhodamine B assay; type: functional; details: HCC 2998, 48 h; in short: as §1
HCT-116 = test: Anticancer activity against human HCT116 cells after 48 hrs by sulforhodamine B assay; type: functional; details: HCT-116, 48 h; in short: as §1
HCT-15 = test: Anticancer activity against human HCT15 cells after 48 hrs by sulforhodamine B assay; type: functional; details: HCT-15, 48 h; in short: as §1
HT-29 = test: Anticancer activity against human HT-29 cells after 48 hrs by sulforhodamine B assay; type: functional; details: HT-29, 48 h; in short: as §1
KM12 = test: Anticancer activity against human KM12 cells after 48 hrs by sulforhodamine B assay; type: functional; details: KM12, 48 h; in short: as §1
SW-620 = test: Anticancer activity against human SW620 cells after 48 hrs by sulforhodamine B assay; type: functional; details: SW-620, 48 h; in short: as §2
SF-268 = test: Anticancer activity against human SF268 cells after 48 hrs by sulforhodamine B assay; type: functional; details: SF-268, 48 h; in short: as §1
[6] = Anticancer activity against human SF295 cells after 48 hrs by sulforhodamine B assay; type: functional; details: SF-295, 48 h; in short: as §1
[7] = Anticancer activity against human SF539 cells after 48 hrs by sulforhodamine B assay; type: functional; details: SF-539, 48 h; in short: as §1
SNB-19 = test: Anticancer activity against human SNB19 cells after 48 hrs by sulforhodamine B assay; type: functional; details: SNB-19, 48 h; in short: as §1
SNB-75 = test: Anticancer activity against human SNB75 cells after 48 hrs by sulforhodamine B assay; type: functional; details: SNB-75, 48 h; in short: as §1
U-251 = test: Anticancer activity against human U251 cells after 48 hrs by sulforhodamine B assay; type: functional; details: U-251, 48 h; in short: as §2
[8] = Anticancer activity against human LOXIMVI cells after 48 hrs by sulforhodamine B assay; type: functional; details: LOX IMVI; in short: as §1
Malme-3M = test: Anticancer activity against human MALME-3M cells after 48 hrs by sulforhodamine B assay; type: functional; in short: as §1
M14 = test: Anticancer activity against human M14 cells after 48 hrs by sulforhodamine B assay; type: functional; details: M14, 48 h; in short: as §1
MDA-MB-435 = test: Anticancer activity against human MDA-MB-435 cells after 48 hrs by sulforhodamine B assay; type: functional; details: MDA-MB-435, 48 h; in short: as §1
SK-MEL-2 = test: Anticancer activity against human SK-MEL-2 cells after 48 hrs by sulforhodamine B assay; type: functional; details: SK-MEL-2, 48 h; in short: as §1
SK-MEL-28 = test: Anticancer activity against human SK-MEL-28 cells after 48 hrs by sulforhodamine B assay; type: functional; details: SK-MEL-28, 48 h; in short: as §1
SK-MEL-5 = test: Anticancer activity against human SK-MEL-5 cells after 48 hrs by sulforhodamine B assay; type: functional; details: SK-MEL-5, 48 h; in short: as §1
UACC-257 = test: Anticancer activity against human UACC257 cells after 48 hrs by sulforhodamine B assay; type: functional; details: UACC-257, 48 h; in short: as §2
IGROV-1 = test: Anticancer activity against human IGROV1 cells after 48 hrs by sulforhodamine B assay; type: functional; details: IGROV-1, 48 h; in short: as §1
OVCAR-3 = test: Anticancer activity against human OVCAR3 cells after 48 hrs by sulforhodamine B assay; type: functional; details: OVCAR-3, 48 h; in short: as §1
OVCAR-4 = test: Anticancer activity against human OVCAR4 cells after 48 hrs by sulforhodamine B assay; type: functional; details: OVCAR-4, 48 h; in short: as §1
OVCAR-5 = test: Anticancer activity against human OVCAR5 cells after 48 hrs by sulforhodamine B assay; type: functional; details: OVCAR-5, 48 h; in short: as §1
OVCAR-8 = test: Anticancer activity against human OVCAR8 cells after 48 hrs by sulforhodamine B assay; type: functional; details: OVCAR-8, 48 h; in short: as §1
[9] = Anticancer activity against human NCI-ADR-RES cells after 48 hrs by sulforhodamine B assay; type: functional; in short: as §1
SK-OV-3 = test: Anticancer activity against human SKOV3 cells after 48 hrs by sulforhodamine B assay; type: functional; details: SK-OV-3, 48 h; in short: as §1
786-0 = test: Anticancer activity against human 786-0 cells after 48 hrs by sulforhodamine B assay; type: functional; details: 786-0, 48 h; in short: as §1
A498 = test: Anticancer activity against human A498 cells after 48 hrs by sulforhodamine B assay; type: functional; details: A498, 48 h; in short: as §1
ACHN = test: Anticancer activity against human ACHN cells after 48 hrs by sulforhodamine B assay; type: functional; in short: as §1
CAKI-1 = test: Anticancer activity against human Caki1 cells after 48 hrs by sulforhodamine B assay; type: functional; details: CAKI-1, 48 h; in short: as §1
[10] = Anticancer activity against human RXF393 cells after 48 hrs by sulforhodamine B assay; type: functional; details: RXF 393, 48 h; in short: as §1
SN12C = test: Anticancer activity against human SN12C cells after 48 hrs by sulforhodamine B assay; type: functional; in short: as §1
TK-10 = test: Anticancer activity against human TK10 cells after 48 hrs by sulforhodamine B assay; type: functional; details: TK-10, 48 h; in short: as §2
UO-31 = test: Anticancer activity against human UO31 cells after 48 hrs by sulforhodamine B assay; type: functional; details: UO-31, 48 h; in short: as §2
DU-145 = test: Anticancer activity against human DU145 cells after 48 hrs by sulforhodamine B assay; type: functional; details: DU-145, 48 h; in short: as §1
MCF7 = test: Anticancer activity against human MCF7 cells after 48 hrs by sulforhodamine B assay; type: functional; details: MCF7, 48 h; in short: as §1
MDA-MB-231 = test: Anticancer activity against human MDA-MB-231 cells after 48 hrs by sulforhodamine B assay; type: functional; details: MDA-MB-231, 48 h; in short: as §1
[11] = Anticancer activity against human Hs 578T cells after 48 hrs by sulforhodamine B assay; type: functional; in short: as §1
BT-549 = test: Anticancer activity against human BT549 cells after 48 hrs by sulforhodamine B assay; type: functional; details: BT-549, 48 h; in short: as §1
T47D = test: Anticancer activity against human T47D cells after 48 hrs by sulforhodamine B assay; type: functional; in short: as §2
MDA-MB-468 = test: Anticancer activity against human MDA-MB-468 cells after 48 hrs by sulforhodamine B assay; type: functional; details: MDA-MB-468, 48 h; in short: as §1
[12] = Anticancer activity against human OCI-AML3 cells expressing mutant NPM1 assessed as apoptosis for 48 hrs by annexin-V and TO-PRO3 staining based flow cytometry; type: functional, cell-based; details: OCI-AML-3, 48 h
In short: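 OCI-AML3 cells (NPM1c+) in logarithmic growth, passaged 2–3 times weekly. Cells were exposed to the indicated compound concentrations for 48 hr, then stained with annexin V and TO-PRO 3. Percent apoptotic cells was read by flow cytometry. AP50 is the concentration at which 50% of cells undergo apoptosis.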

Cc1c(C=C2C(=O)NC(=S)NC2=O)c2ccccc2n1Cc1ccccc1
GI50 (CCRF-CEM): 0.59 µM
GI50 (HL-60(TB)): 0.29 µM
GI50 (K562): 1.26 µM
GI50 [1]: 1.71 µM
GI50 [2]: 0.35 µM
GI50 (SR): 0.34 µM
GI50 (A549): 1.85 µM
GI50 (HOP-62): 1.09 µM
GI50 [3]: 0.4 µM
GI50 (NCI-H226): 1.88 µM
GI50 (NCI-H322M): 1.63 µM
GI50 (NCI-H460): 0.98 µM
GI50 (NCI-H522): 1.85 µM
GI50 [4]: 1.33 µM
GI50 [5]: 1.18 µM
GI50 (HCT-116): 0.89 µM
GI50 (HCT-15): 1.3 µM
GI50 (HT-29): 1.37 µM
GI50 (KM12): 0.95 µM
GI50 (SW-620): 1.24 µM
GI50 (SF-268): 1.26 µM
GI50 [6]: 0.93 µM
GI50 [7]: 1.14 µM
GI50 (SNB-19): 1.31 µM
GI50 (SNB-75): 1.51 µM
GI50 (U-251): 1.16 µM
GI50 [8]: 0.53 µM
GI50 (Malme-3M): 2.31 µM
GI50 (M14): 1.4 µM
GI50 (MDA-MB-435): 1.15 µM
GI50 (SK-MEL-2): 2.08 µM
GI50 (SK-MEL-28): 1.66 µM
GI50 (SK-MEL-5): 1.37 µM
GI50 (UACC-257): 1.41 µM
GI50 (IGROV-1): 0.97 µM
GI50 (OVCAR-3): 1.18 µM
GI50 (OVCAR-4): 1.24 µM
GI50 (OVCAR-5): 1.75 µM
GI50 (OVCAR-8): 1.13 µM
GI50 [9]: 1.89 µM
GI50 (SK-OV-3): 1.89 µM
GI50 (786-0): 1.58 µM
GI50 (A498): 1.56 µM
GI50 (ACHN): 1.37 µM
GI50 (CAKI-1): 1.57 µM
GI50 [10]: 1.23 µM
GI50 (SN12C): 1.15 µM
GI50 (TK-10): 1.47 µM
GI50 (UO-31): 0.88 µM
GI50 (DU-145): 1.31 µM
GI50 (MCF7): 0.7 µM
GI50 (MDA-MB-231): 1.34 µM
GI50 [11]: 0.51 µM
GI50 (BT-549): 1.6 µM
GI50 (T47D): 1.9 µM
GI50 (MDA-MB-468): 0.51 µM
AC50 [12]: 3.31 µM
